Data on one molecule can be found in ChEMBL document CHEMBL4402612, “Heterodimeric Analogues of the Potent Y1R Antagonist 1229U91, Lacking One of the Pharmacophoric C-Terminal Structures, Retain Potent Y1R Affinity and Show Improved Selectivity over Y4R” (J Med Chem, 2020).

Positions of bridges follow the written chain, without caps; N, C: chain ends. Non-standard residues stand in square brackets, D forms with d. Residues, ends and D or L forms follow the SMILES beside them. Chains are numbered I, II in the order given. Dap = NC[C@H](N)C(=O)O

Experiment [1] has as its target T1, Neuropeptide Y receptor type 4 (Homo sapiens, UniProt P50391). As to the kind of experiment: Displacement of (sCy5)-[Lys2 Arg4]-BVD15 from GFP-tagged Y4R in human HEK293T cells assessed as inhibitory constant incubated for 5 mins followed by (sCy5)-[Lys2 Arg4]-BVD15 addition and measured after 30 mins by fluorescence based assay. The format is cell-based. The gist of the method: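 Competitors (10^-10–10^-6 M) added in HBSS/0.1% BSA with H33342 for 5 min, then 100 nM final (sCy5)-[Lys²Arg⁴]-BVD15 for 30 min at 37 °C. Washed and imaged confocally; granule counts per cell. Non-specific binding with 100 nM PP.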

The species entered for the next experiment is Homo sapiens. As to the kind of experiment: Selectivity index, ratio of Ki of GFP-tagged Y4R in human HEK293T cells to Ki GFP-tagged Y1R in human HEK293T cells. The experiment is classed as cell-based. The gist of the method: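 Ratio of mean Ki values, Y4/Y1, from whole-cell competition binding in tetracycline-induced 293TR Y1-GFP or Y4-GFP cells. Tracer was 100 nM (sCy5)-[Lys²Arg⁴]-BVD15, added after 5 min competitor preincubation, then 30 min at 37 °C, with imaging read-out.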

Experiment [2] addresses T2, Neuropeptide Y receptor type 1 (Homo sapiens, UniProt P25929).
T2 sequence (P25929 whole entry): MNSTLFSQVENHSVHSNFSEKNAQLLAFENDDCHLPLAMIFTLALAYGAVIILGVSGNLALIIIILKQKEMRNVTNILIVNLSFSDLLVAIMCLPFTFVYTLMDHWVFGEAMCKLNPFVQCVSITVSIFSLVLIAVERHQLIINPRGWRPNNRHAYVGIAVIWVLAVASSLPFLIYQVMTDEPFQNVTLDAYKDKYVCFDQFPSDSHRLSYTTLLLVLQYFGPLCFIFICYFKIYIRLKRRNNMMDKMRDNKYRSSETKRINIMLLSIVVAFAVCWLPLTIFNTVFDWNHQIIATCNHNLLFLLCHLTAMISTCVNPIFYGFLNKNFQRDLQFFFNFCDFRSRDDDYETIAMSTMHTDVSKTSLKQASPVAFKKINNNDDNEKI
As to the kind of experiment: Displacement of (sCy5)-[Lys2 Arg4]-BVD15 from GFP-tagged Y1R in human HEK293T cells assessed as inhibitory constant incubated for 5 mins followed by (sCy5)-[Lys2 Arg4]-BVD15 addition and measured after 30 mins by fluorescence based assay. The experiment is classed as cell-based.

Experiment [3] has as its target T1, Neuropeptide Y receptor type 4. Kind of experiment: Agonist activity at Y4R in human HEK293T cells assessed as increase in beta-arrestin recruitment incubated for 60 mins by Hoechst 33342 dye based fluorescence analysis.
Experiment [4] deals with T3, Neuropeptide Y receptor type 1 (Homo sapiens) (UniProt P25929).
T3 sequence (whole entry): T2 sequence (P25929 whole entry)
Kind of experiment: Potency index, ratio of Ki of compound to Ki of 1229U91 for displacement of (sCy5)-[Lys2 Arg4]-BVD15 from GFP-tagged Y1R in human HEK293T cells assessed as inhibitory constant incubated for 5 mins followed by (sCy5)-[Lys2 Arg4]-BVD15 addition and measured after 30 mins by fluorescence based assay.

The target of experiment [5] is T1, Neuropeptide Y receptor type 4. Kind of experiment: Agonist activity at Y4R in human HEK293T cells assessed as increase in beta-arrestin recruitment incubated for 60 mins by Hoechst 33342 dye based fluorescence analysis relative to pancreatic polypeptide.

T1 sequence (P50391 whole entry): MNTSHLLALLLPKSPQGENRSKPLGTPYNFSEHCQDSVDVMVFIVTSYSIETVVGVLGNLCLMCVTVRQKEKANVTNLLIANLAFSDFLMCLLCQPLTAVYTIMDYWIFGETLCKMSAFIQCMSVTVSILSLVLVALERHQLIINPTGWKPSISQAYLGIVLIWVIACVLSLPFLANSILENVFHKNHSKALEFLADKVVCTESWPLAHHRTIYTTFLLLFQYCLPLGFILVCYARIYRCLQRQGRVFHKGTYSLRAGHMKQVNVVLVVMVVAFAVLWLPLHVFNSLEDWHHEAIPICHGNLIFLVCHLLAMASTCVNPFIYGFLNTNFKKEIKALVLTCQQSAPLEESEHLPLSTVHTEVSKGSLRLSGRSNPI

On to `CC[C@H](C)[C@H](N)C(=O)N[C@H]1CCC(=O)NC[C@@H](C(=O)N[C@@H](Cc2ccc(O)cc2)C(=O)N[C@@H](CCCNC(=N)N)C(=O)N[C@@H](CC(C)C)C(=O)N[C@@H](CCCNC(=N)N)C(=O)N[C@@H](Cc2ccc(O)cc2)C(N)=O)NC(=O)[C@@H]2CCCN2C(=O)[C@@H](NC(=O)[C@@H](N)[C@@H](C)CC)CCC(=O)NC[C@@H](C(=O)N[C@@H](Cc2ccc(O)cc2)C(=O)N[C@@H](C)C(=O)N[C@@H](CC(C)C)C(=O)N[C@@H](CCCNC(=N)N)C(=O)N[C@@H](Cc2ccc(O)cc2)C(N)=O)NC(=O)[C@@H]2CCCN2C1=O` (I: H-IEP[Dap]YALRY-NH2 / II: H-IEP[Dap]YRLRY-NH2; amide I:2-II:4, I:4-II:2), for which the Ki in experiment [1] is 245 nM; in experiment [2], 0.575 nM. The Ratio Ki in the experiment listed under Homo sapiens amounted to 419. Also, the EC50 in experiment [3] was 7.59 nM. Further, in experiment [4], the Ki ratio was determined as 2. Besides, the Rmax in experiment [5] worked out at 49.1%.

In general, Ki refers to the dissociation constant of the complex between target and ligand, obtained from inhibition or displacement. In general, EC50 refers to the concentration giving half of the maximal effect.
